Results from ChEMBL document CHEMBL4610022, “Imidazolidine-2,4,5- and pirimidine-2,4,6-triones - New primary pharmacophore for soluble epoxide hydrolase inhibitors with enhanced water solubility” (Bioorg Med Chem Lett, 2020).
≈ marks a conversion by molar mass, not a printed value.

Target: T1, Bifunctional epoxide hydrolase 2 (Homo sapiens, UniProt P34913)
T1 sequence (P34913 whole entry): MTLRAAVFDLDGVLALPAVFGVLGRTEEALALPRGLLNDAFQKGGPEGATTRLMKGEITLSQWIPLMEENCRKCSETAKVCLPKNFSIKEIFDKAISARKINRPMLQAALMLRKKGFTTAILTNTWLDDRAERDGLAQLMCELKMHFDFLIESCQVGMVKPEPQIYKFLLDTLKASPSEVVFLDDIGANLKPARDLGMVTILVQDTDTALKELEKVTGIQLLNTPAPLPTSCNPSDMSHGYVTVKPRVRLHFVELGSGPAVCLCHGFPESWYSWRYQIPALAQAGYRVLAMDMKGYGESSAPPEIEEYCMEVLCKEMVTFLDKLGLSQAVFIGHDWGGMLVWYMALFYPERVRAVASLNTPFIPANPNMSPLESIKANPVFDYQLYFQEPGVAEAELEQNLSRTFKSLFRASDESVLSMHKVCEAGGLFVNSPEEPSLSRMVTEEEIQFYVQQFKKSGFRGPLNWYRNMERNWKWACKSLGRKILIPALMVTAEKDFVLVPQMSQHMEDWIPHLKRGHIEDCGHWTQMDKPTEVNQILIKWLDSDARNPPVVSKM
Experiment: Inhibition of human soluble epoxide hydrolase by kinetic fluorescent assay
Procedure, shortened: (§1)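 Kinetic fluorescent read-out of sEH activity; each reported value is the mean of three separate experiments.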

SMILES | IC50 [nM]
O=C1C(=O)N(CCC23CC4CC(CC(C4)C2)C3)C(=O)N1CCCCN1C(=O)C(=O)N(CCC23CC4CC(CC(C4)C2)C3)C1=O | 294
O=C1C(=O)N(CCC23CC4CC(CC(C4)C2)C3)C(=O)N1CCCCCCCCN1C(=O)C(=O)N(CCC23CC4CC(CC(C4)C2)C3)C1=O | 438
O=C(NCC12CC3CC(CC(C3)C1)C2)Nc1ccccc1F | 0.7
O=C(O)c1ccc(O[C@H]2CC[C@H](N3C(=O)C(=O)N(C4CCCCCC4)C3=O)CC2)cc1 | 86.8
O=C1C(=O)N(c2ccccc2F)C(=O)N1CC12CC3CC(CC(C3)C1)C2 | 311
O=C(NC12CC3CC(C1)C(=O)C(C3)C2)NC12CC3CC(C1)C(=O)C(C3)C2 | 12
O=C(Nc1ccccc1F)NC1C2CC3CC(C2)CC1C3 (stereo not given) | 1
O=C(O)c1ccc(O[C@H]2CC[C@H](N3C(=O)C(=O)N(c4ccc(OC(F)(F)F)cc4)C3=O)CC2)cc1 | 7.7
CCC(CC12CC3CC(CC(C3)C1)C2)N1C(=O)C(=O)N(CCCCCCCCN2C(=O)C(=O)N(C(CC)CC34CC5CC(CC(C5)C3)C4)C2=O)C1=O (stereo not given) | 650
O=C(O)c1ccc(O[C@H]2CC[C@H](N3C(=O)C(=O)N(C45CC6CC(CC(Cl)(C6)C4)C5)C3=O)CC2)cc1 | 0.4
CC12CC3CC(C)(C1)CC(N1C(=O)C(=O)N(c4ccccc4F)C1=O)(C3)C2 | 371
CC12CC3CC(C)(C1)CC(N1C(=O)C(=O)N(C4C5CC6CC(C5)CC4C6)C1=O)(C3)C2 (stereo not given) | 22.8
CC12CC3CC(C)(C1)CC(NC(=O)Nc1ccccc1F)(C3)C2 | 3.6
O=C1C(=O)N(C23CC4CC(CC(C4)C2)C3)C(=O)N1CCCCCCCCN1C(=O)C(=O)N(C23CC4CC(CC(C4)C2)C3)C1=O | 3.8
O=C(NCCN(CCNC(=O)NCC12CC3CC(CC(C3)C1)C2)CCNC(=O)NCC12CC3CC(CC(C3)C1)C2)NCC12CC3CC(CC(C3)C1)C2 | 6.7
O=C1C(=O)N(C2C3CC4CC(C3)CC2C4)C(=O)N1c1ccccc1F (stereo not given) | 6130
O=C1C(=O)N(CCC23CC4CC(CC(C4)C2)C3)C(=O)N1CCCCCCN1C(=O)C(=O)N(CCC23CC4CC(CC(C4)C2)C3)C1=O | 92
O=C1C(=O)N(C23CC4CC(CC(C4)C2)C3)C(=O)N1CCCCCCN1C(=O)C(=O)N(C23CC4CC(CC(C4)C2)C3)C1=O | 1.6
O=C1C(=O)N(c2ccccc2F)C(=O)N1c1ccc(C23CC4CC(CC(C4)C2)C3)cc1 | 160
O=C1C(=O)N(CC23CC4CC(CC(C4)C2)C3)C(=O)N1CCN(CCN1C(=O)C(=O)N(CC23CC4CC(CC(C4)C2)C3)C1=O)CCN1C(=O)C(=O)N(CC23CC4CC(CC(C4)C2)C3)C1=O | 80.3
O=C(NC1CCCCCC1)N[C@H]1CC[C@H](Oc2ccc(C(=O)O)cc2)CC1 | 4.5
CC(N1C(=O)C(=O)N(c2ccccc2F)C1=O)C12CC3CC(CC(C3)C1)C2 (stereo not given) | 466
CCC(CC12CC3CC(CC(C3)C1)C2)N1C(=O)C(=O)N(C23CC4CC(C)(C2)C[C@@](C)(C4)C3)C1=O (stereo not given in full) | 216
O=C1C2CC3CC1CC(N1C(=O)C(=O)N(C45CC6CC(C4)C(=O)C(C6)C5)C1=O)(C3)C2 | 8420
CCC(CC12CC3CC(CC(C3)C1)C2)N1C(=O)C(=O)N(CCCCN2C(=O)C(=O)N(C(CC)CC34CC5CC(CC(C5)C3)C4)C2=O)C1=O (stereo not given) | 8.4

Target: T1, Bifunctional epoxide hydrolase 2
Experiment: Inhibition of human soluble epoxide hydrolase using cyano(2methoxy naphthalen-6-yl)methyl trans-(3-phenyloxyran-2-yl)methylcarbonate as substrate preincubated for 5 mins followed by substrate addition and measured after 10 mins by fluorescence based assay
Procedure, shortened: as §1

SMILES | IC50 [nM]
CC12CC3CC(C)(C1)CC(NC(=O)NC1C4CC5CC(C4)CC1C5)(C3)C2 (stereo not given) | 9.6
O=C(NCCCCCCNC(=O)NCCC12CC3CC(CC(C3)C1)C2)NCCC12CC3CC(CC(C3)C1)C2 | 0.8
O=C(NC12CC3CC(CC(Cl)(C3)C1)C2)N[C@H]1CC[C@H](Oc2ccc(C(=O)O)cc2)CC1 | 0.4
O=C(NCCCCNC(=O)NCCC12CC3CC(CC(C3)C1)C2)NCCC12CC3CC(CC(C3)C1)C2 | 3.4
CCC(CC12CC3CC(CC(C3)C1)C2)NC(=O)NC12CC3CC(C)(C1)C[C@@](C)(C3)C2 (stereo not given in full) | 13.8
O=C(NCCCCCCCCNC(=O)NCCC12CC3CC(CC(C3)C1)C2)NCCC12CC3CC(CC(C3)C1)C2 | 1.5

Tested on: not listed separately
Experiment: Aqueous solubility of compound
Assay type: physicochemical
Procedure, shortened: (§2)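 Solubility measured in 0.1 M sodium phosphate buffer, pH 7.4, containing 1% DMSO.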

SMILES | solubility [µM]
O=C(Nc1ccc(OC(F)(F)F)cc1)N[C@H]1CC[C@H](Oc2ccc(C(=O)O)cc2)CC1 | 5 (≈ 2.19 µg/mL)

Tested on: not listed separately
Experiment: Solubility of compound in pH 7.4 sodium phosphate buffer
Assay type: physicochemical
Procedure, shortened: as §2

SMILES | solubility [µM]
O=C1C(=O)N(CCC23CC4CC(CC(C4)C2)C3)C(=O)N1CCCCN1C(=O)C(=O)N(CCC23CC4CC(CC(C4)C2)C3)C1=O | 900 (≈ 546 µg/mL)
CC12CC3CC(C)(C1)CC(NC(=O)NC1C4CC5CC(C4)CC1C5)(C3)C2 (stereo not given) | 20 (≈ 7.13 µg/mL)
O=C1C(=O)N(CCC23CC4CC(CC(C4)C2)C3)C(=O)N1CCCCCCCCN1C(=O)C(=O)N(CCC23CC4CC(CC(C4)C2)C3)C1=O | 600 (≈ 398 µg/mL)
O=C(NCC12CC3CC(CC(C3)C1)C2)Nc1ccccc1F | 65 (≈ 19.7 µg/mL)
O=C(NCCCCCCNC(=O)NCCC12CC3CC(CC(C3)C1)C2)NCCC12CC3CC(CC(C3)C1)C2 | 80 (≈ 42.1 µg/mL)
O=C(O)c1ccc(O[C@H]2CC[C@H](N3C(=O)C(=O)N(C4CCCCCC4)C3=O)CC2)cc1 | 280 (≈ 120 µg/mL)
O=C1C(=O)N(c2ccccc2F)C(=O)N1CC12CC3CC(CC(C3)C1)C2 | 350 (≈ 125 µg/mL)
O=C(NC12CC3CC(C1)C(=O)C(C3)C2)NC12CC3CC(C1)C(=O)C(C3)C2 | 1750 (≈ 624 µg/mL)
O=C(Nc1ccccc1F)NC1C2CC3CC(C2)CC1C3 (stereo not given) | 85 (≈ 24.5 µg/mL)
CC(NC(=O)Nc1ccccc1F)C12CC3CC(CC(C3)C1)C2 (stereo not given) | 55 (≈ 17.4 µg/mL)
O=C(O)c1ccc(O[C@H]2CC[C@H](N3C(=O)C(=O)N(c4ccc(OC(F)(F)F)cc4)C3=O)CC2)cc1 | 210 (≈ 103 µg/mL)
CCC(CC12CC3CC(CC(C3)C1)C2)N1C(=O)C(=O)N(CCCCCCCCN2C(=O)C(=O)N(C(CC)CC34CC5CC(CC(C5)C3)C4)C2=O)C1=O (stereo not given) | 100 (≈ 71.9 µg/mL)
O=C(NC12CC3CC(CC(Cl)(C3)C1)C2)N[C@H]1CC[C@H](Oc2ccc(C(=O)O)cc2)CC1 | 500 (≈ 223 µg/mL)
O=C(O)c1ccc(O[C@H]2CC[C@H](N3C(=O)C(=O)N(C45CC6CC(CC(Cl)(C6)C4)C5)C3=O)CC2)cc1 | 250 (≈ 125 µg/mL)
CC12CC3CC(C)(C1)CC(N1C(=O)C(=O)N(c4ccccc4F)C1=O)(C3)C2 | 200 (≈ 74.1 µg/mL)
CC12CC3CC(C)(C1)CC(N1C(=O)C(=O)N(C4C5CC6CC(C5)CC4C6)C1=O)(C3)C2 (stereo not given) | 100 (≈ 41.1 µg/mL)
CC12CC3CC(C)(C1)CC(NC(=O)Nc1ccccc1F)(C3)C2 | 65 (≈ 20.6 µg/mL)

SMILES | solubility [µM]
O=C1C(=O)N(C23CC4CC(CC(C4)C2)C3)C(=O)N1CCCCCCCCN1C(=O)C(=O)N(C23CC4CC(CC(C4)C2)C3)C1=O | 110 (≈ 66.7 µg/mL)
O=C(NCCN(CCNC(=O)NCC12CC3CC(CC(C3)C1)C2)CCNC(=O)NCC12CC3CC(CC(C3)C1)C2)NCC12CC3CC(CC(C3)C1)C2 | 70 (≈ 50.4 µg/mL)
O=C(NCCCCNC(=O)NCCC12CC3CC(CC(C3)C1)C2)NCCC12CC3CC(CC(C3)C1)C2 | 100 (≈ 49.9 µg/mL)
O=C1C(=O)N(C2C3CC4CC(C3)CC2C4)C(=O)N1c1ccccc1F (stereo not given) | 250 (≈ 85.6 µg/mL)
O=C1C(=O)N(CCC23CC4CC(CC(C4)C2)C3)C(=O)N1CCCCCCN1C(=O)C(=O)N(CCC23CC4CC(CC(C4)C2)C3)C1=O | 1300 (≈ 825 µg/mL)
O=C1C(=O)N(C23CC4CC(CC(C4)C2)C3)C(=O)N1CCCCCCN1C(=O)C(=O)N(C23CC4CC(CC(C4)C2)C3)C1=O | 120 (≈ 69.4 µg/mL)
CCC(CC12CC3CC(CC(C3)C1)C2)NC(=O)NC12CC3CC(C)(C1)C[C@@](C)(C3)C2 (stereo not given in full) | 40 (≈ 16.5 µg/mL)
O=C(NCCCCCCCCNC(=O)NCCC12CC3CC(CC(C3)C1)C2)NCCC12CC3CC(CC(C3)C1)C2 | 75 (≈ 41.6 µg/mL)
O=C1C(=O)N(c2ccccc2F)C(=O)N1c1ccc(C23CC4CC(CC(C4)C2)C3)cc1 | 250 (≈ 105 µg/mL)
O=C1C(=O)N(CC23CC4CC(CC(C4)C2)C3)C(=O)N1CCN(CCN1C(=O)C(=O)N(CC23CC4CC(CC(C4)C2)C3)C1=O)CCN1C(=O)C(=O)N(CC23CC4CC(CC(C4)C2)C3)C1=O | 650 (≈ 573 µg/mL)
O=C(Nc1ccc(C23CC4CC(CC(C4)C2)C3)cc1)Nc1ccccc1F | 85 (≈ 31 µg/mL)
O=C(NC1CCCCCC1)N[C@H]1CC[C@H](Oc2ccc(C(=O)O)cc2)CC1 | 100 (≈ 37.4 µg/mL)
CC(N1C(=O)C(=O)N(c2ccccc2F)C1=O)C12CC3CC(CC(C3)C1)C2 (stereo not given) | 900 (≈ 333 µg/mL)
CCC(CC12CC3CC(CC(C3)C1)C2)N1C(=O)C(=O)N(C23CC4CC(C)(C2)C[C@@](C)(C4)C3)C1=O (stereo not given in full) | 100 (≈ 46.7 µg/mL)
O=C1C2CC3CC1CC(N1C(=O)C(=O)N(C45CC6CC(C4)C(=O)C(C6)C5)C1=O)(C3)C2 | 150 (≈ 61.6 µg/mL)
CCC(CC12CC3CC(CC(C3)C1)C2)N1C(=O)C(=O)N(CCCCN2C(=O)C(=O)N(C(CC)CC34CC5CC(CC(C5)C3)C4)C2=O)C1=O (stereo not given) | 90 (≈ 59.7 µg/mL)
